The values that follow come from ChEMBL document CHEMBL1136915 (Bioorg Med Chem Lett, 2009).

The structures appear in SMILES notation. Bounds are passed on as bounds.

Data set [1] in a line: Nitric oxide release in phosphate buffer containing 5 mM L-cysteine at pH 7.4 incubated at 37 degC after 1.5 hrs. The settings on record: pH 7.4, 1.5 h.
A short description of data set [2]: Nitric oxide release in phosphate buffer at pH 7.4 incubated at 37 degC after 1.5 hrs. Further details: concentration or dose not given beside the values. The settings on record: pH 7.4, 1.5 h.
Data set [3] concerns the target T1, Prostaglandin G/H synthase 2 (Homo sapiens, UniProt P35354).
T1 sequence (P35354 whole entry): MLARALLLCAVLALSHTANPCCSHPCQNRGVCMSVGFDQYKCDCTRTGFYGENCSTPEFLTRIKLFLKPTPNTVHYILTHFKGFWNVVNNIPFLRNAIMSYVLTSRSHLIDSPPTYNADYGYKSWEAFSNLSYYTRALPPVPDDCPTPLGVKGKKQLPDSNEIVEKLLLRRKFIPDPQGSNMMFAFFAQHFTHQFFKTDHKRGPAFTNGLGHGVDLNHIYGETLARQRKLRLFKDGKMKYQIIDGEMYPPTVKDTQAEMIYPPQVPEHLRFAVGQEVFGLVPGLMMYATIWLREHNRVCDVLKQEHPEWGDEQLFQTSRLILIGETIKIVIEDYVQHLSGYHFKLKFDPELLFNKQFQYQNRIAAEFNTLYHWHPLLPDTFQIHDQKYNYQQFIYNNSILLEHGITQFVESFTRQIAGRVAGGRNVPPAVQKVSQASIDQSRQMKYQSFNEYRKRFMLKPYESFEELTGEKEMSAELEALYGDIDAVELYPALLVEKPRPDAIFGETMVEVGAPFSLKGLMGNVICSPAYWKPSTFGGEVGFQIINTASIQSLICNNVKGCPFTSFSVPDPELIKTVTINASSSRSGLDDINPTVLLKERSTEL
Kind of data set: Inhibition of human COX2 by enzyme immunoassay. An outline of the steps: (§1)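 COX inhibition was measured in vitro with an enzyme immunoassay kit. IC50 is the mean of two determinations, with deviation from the mean <10%. COX-2 selectivity index = COX-1 IC50/COX-2 IC50.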

The next data set deals with Serum. Kind of data set: Nitric oxide release in rat serum containing phosphate buffer at pH 7.4 incubated at 37 degC after 1.5 hrs. As to conditions: pH 7.4, 1.5 h.
The target in data set [4] is T2, Prostaglandin G/H synthase 1 (Ovis aries, UniProt P05979).
T2 sequence (P05979 whole entry): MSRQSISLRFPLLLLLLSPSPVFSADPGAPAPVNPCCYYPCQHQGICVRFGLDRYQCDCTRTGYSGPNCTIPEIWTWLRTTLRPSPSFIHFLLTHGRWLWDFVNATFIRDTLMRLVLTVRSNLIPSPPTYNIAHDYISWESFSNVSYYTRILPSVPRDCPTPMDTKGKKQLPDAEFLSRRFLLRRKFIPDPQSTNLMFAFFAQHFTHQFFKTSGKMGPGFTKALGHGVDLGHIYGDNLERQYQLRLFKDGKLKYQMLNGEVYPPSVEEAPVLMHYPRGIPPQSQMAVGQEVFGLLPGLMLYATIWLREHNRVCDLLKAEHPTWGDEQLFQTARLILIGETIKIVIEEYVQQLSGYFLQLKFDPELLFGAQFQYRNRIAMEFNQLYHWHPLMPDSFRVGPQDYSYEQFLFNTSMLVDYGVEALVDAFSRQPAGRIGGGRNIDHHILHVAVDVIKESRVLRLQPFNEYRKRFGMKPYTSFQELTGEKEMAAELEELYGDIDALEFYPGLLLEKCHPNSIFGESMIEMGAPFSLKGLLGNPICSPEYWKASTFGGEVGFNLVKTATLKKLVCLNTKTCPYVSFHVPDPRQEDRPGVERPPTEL
Kind of data set: Inhibition of ovine COX1 by enzyme immunoassay. In a few lines: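 COX inhibition was measured in vitro with an enzyme immunoassay kit. COX-2 selectivity index = COX-1 IC50/COX-2 IC50.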

The nature of data set [5]: Selectivity ratio of IC50 for ovine COX1 to IC50 for human COX2. In a few lines:
as §1

Data set [6] has as its system Rattus norvegicus. Kind of data set: Antiinflammatory activity against carrageenan-induced rat inflammation model assessed as inhibition of paw edema at 357 umol/kg, po after 3 hrs. The format is functional. An outline of the steps: (§2)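 Test compound was given orally to rats at the stated dose (µmol/kg), followed by carrageenan-induced paw edema.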
The subject of data set [7] is Rattus norvegicus. In words: Antiinflammatory activity against carrageenan-induced rat inflammation model assessed as inhibition of paw edema at 11.7 umol/kg, po after 3 hrs. The format is functional. In a few lines: as §2
The test system of data set [8] is Rattus norvegicus. In words: Antiinflammatory activity against carrageenan-induced rat inflammation model assessed as inhibition of paw edema at 714 umol/kg, po after 3 hrs. The class given is functional. An outline of the steps: as §2
Data set [9] deals with Rattus norvegicus. In words: Antiinflammatory activity against carrageenan-induced rat inflammation model assessed as inhibition of paw edema at 327 umol/kg, po after 3 hrs. The class given is functional. In a few lines: as §2

`O=[N+]([O-])OCC(CO[N+](=O)[O-])O[N+](=O)[O-]` [NITROGLYCERIN]: the Activity in [1] was determined as 10.1%; in [2], 2.8%.
For orientation: IC50 means the concentration that inhibits the measured activity by half. By inhibition in vivo is commonly meant the change of the read-out against control, counted positive when it falls. Regarding `CC(=O)OCO/N=[N+](\[O-])N1CCC[C@H]1COC(=O)c1ccccc1OC(C)=O`, the IC50 is 2.2 µM in data set [3] and above 100 µM in [4]. Moreover, the Activity is reported as 50.6% in the data set with Serum and 7.4% in [2]. The Ratio IC50 in data set [5] is above 45. Besides, in the data set with Rattus norvegicus [6], the inhibition in vivo at 357 µmol/kg came to 23.7%.
On to `COc1ccc2c(c1)c(CC(=O)OC[C@@H]1CCCN1/[N+]([O-])=N/OCOC(C)=O)c(C)n2C(=O)c1ccc(Cl)cc1`, for which the results for the half-maximal inhibitory concentration (IC50) in data set [3] and in data set [4] were 9.3 µM and above 100 µM, respectively. The figures for the Activity (with Serum; in data set [2]) were 80.7% and 7.9%, respectively. The inhibition in vivo at 11.7 µmol/kg in the data set on Rattus norvegicus [7] turned out to be 53.6%. The Ratio IC50 in data set [5] was above 10.
Take `COc1ccc2c(c1)c(CC(=O)O)c(C)n2C(=O)c1ccc(Cl)cc1` [INDOMETHACIN]: the inhibition in vivo at 11.7 µmol/kg in the data set on Rattus norvegicus [7] amounted to 50%.
Take `COc1ccc2c(c1)c(CC(=O)OC(CO[N+](=O)[O-])CO[N+](=O)[O-])c(C)n2C(=O)c1ccc(Cl)cc1`: the Activity in data set [1] was 7.4%; in data set [2], 3.8%. The IC50 was 0.6 µM in [3] and above 100 µM in [4]. In addition, in the data set with Rattus norvegicus [7], the inhibition in vivo at 11.7 µmol/kg amounted to 42.2%. The Ratio IC50 in [5] is above 166.
As to `CC(=O)Oc1ccccc1C(=O)O` [ASPIRIN], the inhibition in vivo at 714 µmol/kg in the data set with Rattus norvegicus [8] was determined as 50%.
Take `CC(C)Cc1ccc(C(C)C(=O)OC(CO[N+](=O)[O-])CO[N+](=O)[O-])cc1` (stereo not drawn): the Activity came to 6.8% in data set [1] and 3.4% in [2]. In addition, the half-maximal inhibitory concentration (IC50) in [3] is 1.7 µM; in [4], above 100 µM. In the data set with Rattus norvegicus [9], the inhibition in vivo at 327 µmol/kg stood at 59.1%. For the same molecule, the Ratio IC50 in data set [5] was above 58.
Take `CC(C)Cc1ccc(C(C)C(=O)O)cc1` (stereo not drawn) [IBUPROFEN]: the inhibition in vivo at 327 µmol/kg in the data set on Rattus norvegicus [9] amounted to 50%.
With `CC(=O)Oc1ccccc1C(=O)OC(CO[N+](=O)[O-])CO[N+](=O)[O-]`, the values for the Activity in [1] and in [2] were 7.8% and 3.6%, respectively. For the same molecule, the IC50 in [3] was 7.7 µM; in data set [4], above 100 µM. In [5], the Ratio IC50 is above 13. For the same molecule, the inhibition in vivo at 357 µmol/kg with Rattus norvegicus [6] came to 30.5%.
With `[Na+].[O-]/N=[N+](\[O-])N1CCC[C@H]1CO`, the values for the Activity (with Serum; in data set [2]) were 84.8% and 84.5%, respectively.
Take `CC(=O)OCO/N=[N+](\[O-])N1CCC[C@H]1COC(=O)C(C)c1ccc(CC(C)C)cc1` (stereo partly drawn): the IC50 in data set [3] was 6.4 µM; in [4] it was above 100 µM. Moreover, the Activity amounted to 79.5% in the data set with Serum and 4.4% in data set [2]. The inhibition in vivo at 327 µmol/kg with Rattus norvegicus [9] is 57.1%. Besides, in data set [5], the Ratio IC50 is above 15.
